Laboratory results as given in the EternaBench riboswitch data.

System: MS2 coat protein
Assay: apparent Kd, MS2 coat protein; higher = weaker binding; RNA-MaP array; FMN 200 µM where present
Summary of the method: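 Designs on Illumina sequencing-chip clusters, transcribed by stalled E. coli RNA polymerase, were exposed to SNAP-549-labelled MS2 coat protein in doubling steps from 0.7 or 1.5 nM up to 3 µM, without and then with constant ligand. The buffer held 100 mM Tris-HCl pH 7.5, 80 mM KCl, 4 mM MgCl2, BSA, DTT, yeast tRNA and Tween-20. Apparent Kd values are medians of filtered per-cluster binding-curve fits to green signal normalised to red-channel RNA signal and control-cluster median Fmax.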

[1] = designed as: ON switch for flavin mononucleotide, no ligand
[2] = ligand present: flavin mononucleotide, designed as: ON switch for flavin mononucleotide
[3] = designed as: OFF switch for flavin mononucleotide, no ligand
[4] = ligand present: flavin mononucleotide, designed as: OFF switch for flavin mononucleotide

Row | Sequence | apparent Kd [1] | apparent Kd [2] | apparent Kd [3] | apparent Kd [4]
1 | GGUCCAUCAUGAGGAUAUGGCACCUUAUUGGUGCCAGAAGGCGUGUCUAUAGACAUGAGGAUCACCCAUGUAAUAAAUUGGACC | 614 nM | 49.6 nM | – | –
2 | GUUUCGUGAGGAUAUGUGGCUUCGAUCGUGCGAAAGAGGCUACAGAAGGCACAUGAGGAUCACCCAUGUUCCUC | – | – | 38.2 nM | 536 nM
3 | GUUGCGUUUGUGAGGAUAUGCUGUUCCUUGGUUCGGCAGAAGGCACAUGAGGAUCACCCAUGUGGUGUCGUUCC | – | – | 15.5 nM | 28.7 nM
4 | GGUUAAUAUCGAGGAUAUGUCUAGACACAUGAGGAUCACCCAUGUAUGUGUAUAGAAGGCGAUAUUAACAGCAUGUUACAUGCC | 38.1 nM | 16.8 nM | – | –
5 | AGAUCGAGUGUGAGGAUAUUGACCGGACGACCCAUCGAGAAGGCACAUGAGGAUCACCCAUGUGAUUCGGUUUA | – | – | 15.2 nM | 32.5 nM
6 | GGGUCAACAUGAGGAUCACCCAUGUAGGAUAUCGCUAUUGUAAUCAUGAAACAUGAUUACAAUAGCGAGAAGGACAUAUGUCCC | – | – | 9 nM | 11.8 nM
7 | UUGGCAACGUAGAAGGGUGACAUGAGGAUCACCCAUGUGCCGAUAUUUCUCGAGAUAUGUCGGCCACAGGAUAUACGUGCGAAC | 107 nM | 120 nM | – | –
8 | UUAUUAUAUGUAGGAUAUGCAUAUUGUUGUUAUGCAGAAGGACAUGAGGAUCACCCAUGUAUAUUAUUGUUAUAUAUUGUAUAU | – | – | 24.6 nM | 30.5 nM
9 | GGGUACAUCGGAGGAUAUCAUGUAAAUACAUGAGGAUCACCCAUGUCGAUGGAGACAUCGGAGAUCGAGAAGGCCGAUGUACCG | 168 nM | 294 nM | – | –
10 | CGAGGUGGAGUGAGGAUAUCGUGUUCGAAAGAACGUGAGAAGGCACAUGAGGAUCACCCAUGUGAUCCUGCUCG | – | – | 105 nM | 360 nM
11 | GGAUGACAAAGUCAUCCAUAACGAACAUGAGGAUCACCCAUGUAGGAUAUGCUACUCAAAGAGUAGCAGAAGGACAUGUGUCUU | – | – | 33.9 nM | 158 nM
12 | UGUUGUAUUACAGGAUAUCUAGUAUUUAUAUUUAGAGAAGGGUAUUCACAUGAGGAUCACCCAUGUAUAUACGAGGAAGUUGUG | 46.3 nM | 49.2 nM | – | –
13 | CGAGGCGUACAUGAGGAUCACCCAUGUACCUAACAACAAAGCAAGGAUAUCCUGGCUAUAAUACAGGAGAAGGUGUGGUCCUUA | – | 178 nM | – | –
14 | CGAUUAUUGAUCCAUUUUUUCAACAUGAGGAUCACCCAUGUGCAGGAUAUCGUGAUUAUUAUCAACGAGAAGGGCAAAUUCACG | – | – | 49.5 nM | 145 nM
15 | AAGAAGUCAGGAUAUGCUGCUCGUCACUUGCGUGAUGAGUAGCAGAAGGGACAUGAGGAUCACCCAUGUGGAAG | – | – | 111 nM | 240 nM
16 | UUCGUGCAGCUUUGCUGUACGCGUACAUGAGGAUCACCCAUGUAGGAUAUGGUAGGCCAAGCUUACUAGAAGGAUAUAGUGAUC | – | – | 95.5 nM | 88.7 nM
17 | CAGUACUGAGGAUAUACAUGAGGAUCACCCAUGUAUCCUAGCUAGGAAACUAGCAAAAGUAGAAGGCAGUACUG | – | – | 16 nM | 156 nM
18 | AGCCAAAUAGGAUAUGCCCGGGAUAACAUGAGGAUCACCCAUGUGACCGAUUCAUGUCCUGCAGAAGGAUUUGGGA | – | – | 13.2 nM | 24.4 nM
19 | UUAUUUUUACAGAAGGUUUAAUAAUAUGUAUGAGAAGGAUAUGUAACAUGAGGAUCACCCAUGUUUUGUCUAUAUGAGGAUCAU | – | – | 8.2 nM | 7.9 nM
20 | AAUUUACAGGGAGGAUAUACAUGAGGAUCACCCAUGUAAUCAUAUGAUAUUUUUUUUGUAUGAGUGUAGAAGGCCCAAAUACCA | – | – | 11.5 nM | 13 nM
21 | GGUGGACAUGAGGAUCACCCAUGUGAGGAUAUCGGCCGGUGCGUGGUGGCUGGCGUCUCGAGAAGGCACAUAGU | – | – | 92.1 nM | 166 nM
22 | UUGAUUAUACAAGGAUAUCAAUUGUAAUUGAGACUUACAUGAGGAUCACCCAUGUUAAUAUUUUUUGAGAAGGUGUAUUUUCAG | 27.2 nM | 25.4 nM | – | –
23 | UAGUACUAGGGAGGAUAUGGGAAGAUACAUGAGGAUCACCCAUGUUUAAGAAUGCCGAGAGGCAACUAGAAGGCCCUAGUACCU | 463 nM | 19.2 nM | – | –
24 | UGGUACUAGGGAGGAUAUGGGAAGAUACAUGAGGAUCACCCAUGUUUAAGAAUGCCGAGAGGCAACUAGAAGGCCCUAGUAACU | 461 nM | 20.2 nM | – | –
25 | GACGAAUAGCUAGGAUAUCGUAAAUCAUUGGUAGUCUCUAUUCACAUGAGGAUCACCCAUGUAAUCGAGAAGGAGCACUCGUUC | – | – | 80.4 nM | 240 nM
26 | GGUCAGCUAGGAUAUACAUGAGGAUCACCCAUGUACUGACCCAUGCGGGAGUCCGCAUGUAGAAGGAGCAAAAU | – | – | 20.9 nM | 22.6 nM
27 | AAUAAGUCAGGAUAUACUAUGUCAGGAGAGAGACUGACUAUGUAGAAGGGACAUGAGGAUCACCCAUGUAAUAA | – | – | 28.6 nM | 35.9 nM
28 | AAGUUUUUACAAGGAUAUCAUUUGUUUCUAAAUUCAACAUGAGGAUCACCCAUGUAACAAUGGAGUGAGAAGGUGUGUUGGCAA | 101 nM | 84.6 nM | – | –

Row | Sequence | apparent Kd [1] | apparent Kd [2] | apparent Kd [3] | apparent Kd [4]
29 | GAACGAUUGCCUACAUGAGGAUCACCCAUGUGGCUGACAAGCAGAAGGGCGGGUUUCAUUCUCCCGUAGGAUAUGCGCGUUCCA | 6.89 nM | 5.14 nM | – | –
30 | UGCUGUGUCAGAGGAUAUCUACUAAUAAUCCAUUGCAAAUAGCGAUGGACAUGAGGAUCACCCAUGUAGAAGGCUGUCACAGCA | – | – | 110 nM | 120 nM
31 | AAUUUACAUGAGGAUCACCCAUGUGAGGAUAUGAUACUAUGUACUUCGGUACAUAGUAUCAGAAGGCAUGUGGG | – | – | 27.2 nM | 21.4 nM
32 | CUGUUCACCAGUGGGCGACCACAUGAGGAUCACCCAUGUAGGGAGGAUAUGCCCGCGCAGCUGUAGCAGAAGGCCCUGCAAAUC | – | – | 21.2 nM | 125 nM
33 | CUGUGACGGAUCCAGAAUUACAACAUGAGGAUCACCCAUGUACAGGAUAUAGGGUUGAUAGGCGCCUAGAAGGGUAUGAUCACG | – | – | 156 nM | 177 nM
34 | CUGUUGUGGUACUGCAUGGCUUGGAGAGAAGGGUGAUUCACAUGAGGAUCACCCAUGUAGGACUUACAGGAUAUUUCCGGGUCU | 62.6 nM | 100 nM | – | –
35 | UGGUACUAGGGAGGAUAUGGGAAGAUACAUGAGGAUCACCCAUGUUUAAGAAGGCCGAGAGGCAACUAGAAGGCCCUAGUACCU | 396 nM | 16 nM | – | –
36 | UUUGCAUUCCGAGGAUAUUCAUAUAAUGACUUCACAUGAGGAUCACCCAUGUGGCGAUAGCCUAGGGAGAAGGCGGUUUGCUUU | 25.6 nM | 20.6 nM | – | –
37 | CGUGCGUAUGUGAGGAUAUGCUGGUCCUUGGAUCAGCAGAAGGCACAUGAGGAUCACCCAUGUGGUGUCGUACC | – | – | 262 nM | 44.1 nM
38 | CCUCGGUUAGGAUAUGGAUGGUCACCCUGCGGUGUACCGCUCCAGAAGGGACAUGAGGAUCACCCAUGUUACGC | – | – | 106 nM | 338 nM
39 | AGUCGGCGAGGAUAUACAUGAGGAUCACCCAUGUGAGAGAUAAAAGUGAGUUAGACAAGUAGAAGGCGCUGACA | – | – | 59.7 nM | 469 nM
40 | UGAUAGGACAGAGGAUAUGCCGAUAGGAUCUACUAUCGAAGAAUCCUCACAUGAGGAUCACCCAUGUAGAAGGCUGUUCUAUCU | – | – | 8.18 nM | 33 nM
41 | AUCAGCUCGACAGGAUAUACAUCACUGCUUCGGCAGUGUAUCUUAAUAACAUGAGGAUCACCCAUGUAGAAGGGUCGAGCUGAU | – | – | 17.8 nM | 31.6 nM
42 | GCGUUAGUAUCACAUGUAUUACAUGAGGAUCACCCAUGUUACUAGGAUAUGUAUUAGUAUUAUCAACAGAAGGAGUAAUAACGC | – | – | 12.5 nM | 17.6 nM
43 | GUCACUAGAGGAUAUACAAUGGUAUAUGAUCCUAGAGACAAACAUGAGGAUCACCCAUGUAGAAGGCUAGUAUU | – | – | 155 nM | 37.4 nM
44 | GAGCUGCAGACAGGAUAUGAGACCGCCACGGUCUCAGAAGGGUCAUGUUCUACAUGAGGAUCACCCAUGUCGGACAGCUCGAAG | 140 nM | 11.8 nM | – | –
45 | GCCGAAAAUGUGAGGAUAUACCUAUGGAUACAUAGGUAGAAGGCACAUGAGGAUCACCCAUGUUCCUCAUCGGC | – | – | 114 nM | 435 nM
46 | GGAAAACAUGAGGAUCACCCAUGUGAGGAUAUCGAUGUCCAAAAAGAAGUGCGGGACUCGAGAAGGCACUUGGA | – | – | 52.7 nM | 37.5 nM
47 | ACGUACUGAGGAUAUACGAACAUGUCAAAAGACGUGAAGGGACAUGAGGAUCACCCAUGUAGAAGGCAGUACGA | – | – | 42.2 nM | 194 nM
48 | GUUUAGUGAGGAUAUGUGGCUUCGAUCGUGCGCGUUCGGCUACAGAAGGCACAUGAGGAUCACCCAUGUUCCUC | – | – | 445 nM | 704 nM
49 | GGUCGUCACAUGAACAUGAGGAUCACCCAUGUAACUAGACAUGAGGAUAUGGAUCCUAAUUGGAUCCAGAAGGCAUGGACGACC | 203 nM | 31.2 nM | – | –
50 | CUUUUGUGAGGAUAUUAGUAGUAAAUAAAUAAAAUUACUACUGAGAAGGCACAUGAGGAUCACCCAUGUUCCUU | – | – | 12.6 nM | 38 nM
51 | AGGAAUUUGUAGAAGGACGACUAUUAAGAUUUCGUAGGAUAUACUAUUUACAUGAGGAUCACCCAUGUUUAAAUGGAACAAUGU | – | – | 8.06 nM | 11.1 nM
52 | UUAAUUAAUUAGAAGGCAUGUCAUAAGACAUGAGGAUCACCCAUGUAGUUAAGGCGAAAGCCGCAUGAGGAUAUAUAAAUAUAU | 552 nM | 319 nM | – | –
53 | GGGUACAUCGGAGGAUAUCAUGUAAAUACAUGAGGAUCACCCAUGUCGAUGGAGACAUCGGAGAUUGAGAAGGCCGAUGUACCU | 152 nM | 8.75 nM | – | –
54 | UUUAGUUGCGCGCAGGAUAUGUAUUAAUAUACAUGAGGAUCACCCAUGUGAGACCAAAUAGGUCUACAGAAGGGCGAAUCGCGAC | 446 nM | 47.6 nM | – | –
55 | GUGUACAGAGGAUAUACAUAAGCAUGGAAACAUGCAUCUUCACAUGAGGAUCACCCAUGUAGAAGGCUGUACAC | – | – | 18.1 nM | 75.6 nM
